Laboratory results published in ChEMBL document CHEMBL3525900, “Pharmacokinetics, distribution, and metabolism of [14C]sunitinib in rats, monkeys, and humans” (Drug Metab Dispos, 2012).

Tests used:
Assay type in all cases: ADME, organism-based
[1] = test system: Rattus norvegicus; test: Cmax as total radioactivity in male Sprague-Dawley rat plasma at 15 mg/kg, po administered as single dose by LC/MS/MS analysis; parameters: dose 15 mg/kg, dosed compound name [14C]Sunitinib, route oral; conditions: in vivo
Outline: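 Single dose of [14C]sunitinib L-malate as free base, 50 µCi/kg. IV dose was 5 mg/kg by tail vein in 5 females. Oral dose was 15 mg/kg by gavage in 3 females and 3 males. Total radioactivity was by scintillation counting. […] Cmax was read from raw data, t½ by log-linear regression, AUC by linear trapezoidal rule.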

[2] = test system: Homo sapiens; test: AUC (0 to infinity) as total radioactivity in human plasma at 50 mg, po administered as single dose […] by LC/MS/MS analysis; parameters: dose 50 mg, time infinity, route oral, dosed compound name [14C]Sunitinib; conditions: in vivo
Outline: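 Open-label phase I study in 8 subjects given one 50 mg oral dose of [14C]sunitinib (100 µCi). Plasma total radioactivity was counted by scintillation on triplicate 0.25 mL aliquots. Sunitinib was quantified by LC-MS-MS. Noncompartmental analysis: Cmax read directly, terminal t½ = ln(2)/slope of the log-concentration regression, AUC by linear trapezoidal rule to the last detectable concentration.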

[3] = test system: Adrenal; test: Drug concentration in male albino rat adrenal assessed as radioactivity per gram of tissue at 20 mg/kg administered as single dose via gastric gavage measured after 168 hrs by autoradiographic analysis; parameters: dose 20 mg/kg, dosed compound name [14C]Sunitinib; conditions: in vivo, po
[4] = test system: Zone of skin; test: Drug concentration in male Lister Hooded pigmented rat abdomen skin assessed as radioactivity per gram of tissue at 20 mg/kg administered as single dose via gastric gavage measured after 72 hrs by autoradiographic analysis; parameters: dose 20 mg/kg, dosed compound name [14C]Sunitinib; conditions: in vivo, po
[5] = Drug recovery in urine of female Sprague-Dawley rat at 15 mg/kg, po administered as single dose during 0 to 72 hrs by liquid scintillation counting; parameters: dose 15 mg/kg, dosed compound name [14C]Sunitinib, route oral; conditions: in vivo
[6] = Drug recovery in feces of female Sprague-Dawley rat at 15 mg/kg, po administered as single dose during 0 to 72 hrs by liquid scintillation counting; parameters: dose 15 mg/kg, dosed compound name [14C]Sunitinib, route oral; conditions: in vivo
[7] = test system: Rattus norvegicus; test: Drug recovery in cage residue of female Sprague-Dawley rat at 15 mg/kg, po administered as single dose during 0 to 72 hrs by liquid scintillation counting; parameters: dose 15 mg/kg, dosed compound name [14C]Sunitinib, route oral; conditions: in vivo
[8] = test system: Liver; test: Drug concentration in female albino rat liver assessed as radioactivity per gram of tissue at 20 mg/kg administered as single dose via gastric gavage measured after 3 hrs by autoradiographic analysis; parameters: dose 20 mg/kg, dosed compound name [14C]Sunitinib; conditions: in vivo, po
Outline: (§1)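 Sprague Dawley albino rats, ca 7-8 weeks old, dosed once by gastric gavage with [14C]sunitinib L-malate (15 mg freebase/kg, 100 µCi/kg). One male and one female killed by CO2 at 3, 6, 24, 72 and 168 h. Carcasses frozen in solid CO2/hexane, embedded and cut into 30 µm sagittal sections, then freeze-dried. Radioactivity quantified by whole-body autoradiography against standards by regression, background subtracted.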

[9] = test system: Large intestine; test: Drug concentration in male Lister Hooded pigmented rat large intestine assessed as radioactivity per gram of tissue at 20 mg/kg administered as single dose via gastric gavage measured after 24 hrs by autoradiographic analysis; parameters: dose 20 mg/kg, dosed compound name [14C]Sunitinib; conditions: in vivo, po
[10] = Drug concentration in male albino rat lymph node assessed as radioactivity per gram of tissue at 20 mg/kg administered as single dose via gastric gavage measured after 3 hrs by autoradiographic analysis; parameters: dose 20 mg/kg, dosed compound name [14C]Sunitinib; conditions: in vivo, po
[11] = test system: Stomach; test: Drug concentration in female albino rat stomach assessed as radioactivity per gram of tissue at 20 mg/kg administered as single dose via gastric gavage measured after 6 hrs by autoradiographic analysis; parameters: dose 20 mg/kg, dosed compound name [14C]Sunitinib; conditions: in vivo, po
[12] = Drug concentration in female albino rat uterus assessed as radioactivity per gram of tissue at 20 mg/kg administered as single dose via gastric gavage measured after 6 hrs by autoradiographic analysis; parameters: dose 20 mg/kg, dosed compound name [14C]Sunitinib; conditions: in vivo, po
[13] = test system: Pancreas; test: Drug concentration in male Lister Hooded pigmented rat pancreas assessed as radioactivity per gram of tissue at 20 mg/kg administered as single dose via gastric gavage measured after 168 hrs by autoradiographic analysis; parameters: dose 20 mg/kg, dosed compound name [14C]Sunitinib; conditions: in vivo, po
[14] = Drug concentration in female albino rat eye assessed as radioactivity per gram of tissue at 20 mg/kg administered as single dose via gastric gavage measured after 6 hrs by autoradiographic analysis; parameters: dose 20 mg/kg, dosed compound name [14C]Sunitinib; conditions: in vivo, po; outline: as §1
[15] = Drug concentration in male Lister Hooded pigmented rat eye assessed as radioactivity per gram of tissue at 20 mg/kg administered as single dose via gastric gavage measured after 336 hrs by autoradiographic analysis; parameters: dose 20 mg/kg, dosed compound name [14C]Sunitinib; conditions: in vivo, po
[16] = test system: Zone of skin; test: Drug concentration in male Lister Hooded pigmented rat abdomen skin assessed as radioactivity per gram of tissue at 20 mg/kg administered as single dose via gastric gavage measured after 336 hrs by autoradiographic analysis; parameters: dose 20 mg/kg, dosed compound name [14C]Sunitinib; conditions: in vivo, po
[17] = test system: Heart; test: Drug concentration in male Lister Hooded pigmented rat heart assessed as radioactivity per gram of tissue at 20 mg/kg administered as single dose via gastric gavage measured after 168 hrs by autoradiographic analysis; parameters: dose 20 mg/kg, dosed compound name [14C]Sunitinib; conditions: in vivo, po
[18] = test system: Heart; test: Drug concentration in female Lister Hooded pigmented rat heart assessed as radioactivity per gram of tissue at 20 mg/kg administered as single dose via gastric gavage measured after 24 hrs by autoradiographic analysis; parameters: dose 20 mg/kg, dosed compound name [14C]Sunitinib; conditions: in vivo, po
Outline: (§2)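 Lister Hooded (pigmented) rats, ca 7-8 weeks old, acclimated 7 days, given [14C]sunitinib L-malate by gastric gavage at 20 mg/kg (15 mg freebase/kg, 100 µCi/kg). One male and one female killed by CO2 at 24, 72, 168 and 336 h. Carcasses frozen in solid CO2/hexane and embedded in frozen cellulose. 30 µm sagittal cryosections were freeze-dried. Tissue radioactivity measured by quantitative whole-body autoradiography against calibration standards, with background subtracted.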

[19] = test system: Spleen; test: Drug concentration in male albino rat spleen assessed as radioactivity per gram of tissue at 20 mg/kg administered as single dose via gastric gavage measured after 24 hrs by autoradiographic analysis; parameters: dose 20 mg/kg, dosed compound name [14C]Sunitinib; conditions: in vivo, po
[20] = test system: Adrenal; test: Drug concentration in male albino rat adrenal assessed as radioactivity per gram of tissue at 20 mg/kg administered as single dose via gastric gavage measured after 72 hrs by autoradiographic analysis; parameters: dose 20 mg/kg, dosed compound name [14C]Sunitinib; conditions: in vivo, po
[21] = test system: Small intestine; test: Drug concentration in male albino rat small intestine assessed as radioactivity per gram of tissue at 20 mg/kg administered as single dose via gastric gavage measured after 72 hrs by autoradiographic analysis; parameters: dose 20 mg/kg, dosed compound name [14C]Sunitinib; conditions: in vivo, po
[22] = test system: Adrenal; test: Drug concentration in female albino rat adrenal assessed as radioactivity per gram of tissue at 20 mg/kg administered as single dose via gastric gavage measured after 24 hrs by autoradiographic analysis; parameters: dose 20 mg/kg, dosed compound name [14C]Sunitinib; conditions: in vivo, po
Outline: (§3)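 Sprague Dawley (albino) rats, ca 7-8 weeks old, received a single gastric-gavage dose of [14C]sunitinib L-malate at 20 mg/kg (15 mg freebase/kg, 100 µCi/kg). One animal per sex killed by CO2 at 3, 6, 24, 72 and 168 h, then frozen in CO2/hexane. 30 µm sagittal sections were cut and freeze-dried. Radioactivity per gram quantified by whole-body autoradiography using regression against standards. LOQ 0.04–0.06 µg freebase equiv/g.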

[23] = Drug concentration in female albino rat bone marrow assessed as radioactivity per gram of tissue at 20 mg/kg administered as single dose via gastric gavage measured after 24 hrs by autoradiographic analysis; parameters: dose 20 mg/kg, dosed compound name [14C]Sunitinib; conditions: in vivo, po; outline: as §3
[24] = test system: Adrenal; test: Drug concentration in female Lister Hooded pigmented rat adrenal assessed as radioactivity per gram of tissue at 20 mg/kg administered as single dose via gastric gavage measured after 72 hrs by autoradiographic analysis; parameters: dose 20 mg/kg, dosed compound name [14C]Sunitinib; conditions: in vivo, po; outline: as §2
[25] = test system: Liver; test: Drug concentration in female Lister Hooded pigmented rat liver assessed as radioactivity per gram of tissue at 20 mg/kg administered as single dose via gastric gavage measured after 72 hrs by autoradiographic analysis; parameters: dose 20 mg/kg, dosed compound name [14C]Sunitinib; conditions: in vivo, po; outline: as §2
[26] = test system: Small intestine; test: Drug concentration in female albino rat small intestine assessed as radioactivity per gram of tissue at 20 mg/kg administered as single dose via gastric gavage measured after 72 hrs by autoradiographic analysis; parameters: dose 20 mg/kg, dosed compound name [14C]Sunitinib; conditions: in vivo, po

Cmax [1]: 5220 ngequiv/ml
AUC [2]: 2537.1 ng.Eq.hr/ml
Radiolabel recovery [3]: 0.31 ugequiv
Radiolabel recovery [4]: 0.64 ugequiv
Radiolabel recovery [5]: 9.3%
Radiolabel recovery [6]: 71.1%
Radiolabel recovery [7]: 2.2%
Radiolabel recovery [8]: 19.89 ugequiv
Radiolabel recovery [9]: 0.69 ugequiv
Radiolabel recovery [10]: 8.86 ugequiv
Radiolabel recovery [11]: 8.54 ugequiv
Radiolabel recovery [12]: 6.63 ugequiv
Radiolabel recovery [13]: 0.06 ugequiv
Radiolabel recovery [14]: 1.18 ugequiv
Radiolabel recovery [15]: 39.4 ugequiv
Radiolabel recovery [16]: 0.3 ugequiv
Radiolabel recovery [17]: 0.06 ugequiv
Radiolabel recovery [18]: 0.47 ugequiv
Radiolabel recovery [19]: 1.23 ugequiv
Radiolabel recovery [20]: 1.52 ugequiv
Radiolabel recovery [21]: 0.15 ugequiv
Radiolabel recovery [22]: 7.65 ugequiv
Radiolabel recovery [23]: 1.21 ugequiv
Radiolabel recovery [24]: 1.57 ugequiv
Radiolabel recovery [25]: 0.32 ugequiv
Radiolabel recovery [26]: 0.08 ugequiv
Structure (SMILES): CCN(CC)CCNC(=O)c1c(C)[nH]c(/[14CH]=C2\C(=O)Nc3ccc(F)cc32)c1C.O=C(O)C[C@H](O)C(=O)O
